Laboratory results from ChEMBL document CHEMBL1130099, “Stabilized analogs of thymopentin. 2. 1,2- and 3,4-ketomethylene pseudopeptides” (J Med Chem, 1997).

Legend:
[1] = test system: CCRF-CEM; experiment: Binding efficacy expressed as counts remaining after competition was subtracted from total of Thymopentin and divided by the counts reduced by authentic Thymopentin; assay type: functional, Homo sapiens
In short: (§1)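 CEM cells at 5×10^6 cells/0.1 mL binding buffer, given unlabeled peptide over 10^-6 to 10^-3 M plus radiolabeled thymopentin (548 000 cpm), 30 min at 25 °C. Diluted with ice-cold buffer, washed twice by centrifugation, bound counts by scintillation. Efficacy = (total thymopentin binding − counts after competition)/(reduction by authentic thymopentin); mean ± SEM over repeated trials.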

[2] = test system: CCRF-CEM; experiment: Ability to bound CEM cell measured as competition for displacement of radiolabeled Thymopentin from the receptor; assay type: functional, Homo sapiens; in short: as §1
[3] = The plasma half life of compound was determined on heparin prepared by human plasma.
[4] = The plasma half life of compound was determined on EDTA prepared by mouse plasma.; assay type: ADME
In short: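 Peptide incubated in EDTA-treated mouse plasma for variable times. Loss of parent and appearance of degradation products quantified by HPLC with absorbance detection; half-life in min.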

[5] = The plasma half life of compound was determined on heparin prepared by mouse plasma.; assay type: ADME
In short: (§2)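 Half-life in heparinized mouse plasma: peptide incubated for variable times, then parent decrease and degradation products resolved and quantified by HPLC absorbance.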

[6] = species: Mus musculus; experiment: The plasma half life of compound was determined on heparin prepared by mouse plasma; Not degraded; assay type: ADME; in short: as §2
[7] = The plasma half life of compound was determined on heparin prepared by human plasma; Not degraded; conditions: in vivo

| SMILES | Binding [1] | Binding competition [2] | other results |
| --- | --- | --- | --- |
| CC(C)[C@H](CC(=O)[C@H](CC(=O)O)NC(=O)[C@H](CCCCN)NC(=O)[C@@H](N)CCCN=C(N)N)C(=O)N[C@@H](Cc1ccccc1)C(=O)O (stereo in doubt; 3a-B) | 103% | 1091 mean counts | – |
| CCCC[C@H](CC(=O)[C@@H](N)CCCN=C(N)N)C(=O)N[C@@H](CC(=O)O)C(=O)N[C@H](C(=O)N[C@@H](Cc1ccccc1)C(N)=O)C(C)C (stereo in doubt; 2b-A) | – | 3627 mean counts | – |
| CCCC[C@H](CC(=O)[C@@H](N)CCCN=C(N)N)C(=O)N[C@@H](CC(=O)O)C(=O)N[C@H](C(=O)N[C@@H](Cc1ccccc1)C(=O)O)C(C)C (stereo in doubt; 2a-A) | 44% | 2222 mean counts | half-life [3]: 12.5 min |
| CC(C)[C@H](CC(=O)[C@H](CC(=O)O)NC(=O)[C@H](CCCCN)NC(=O)[C@@H](N)CCCN=C(N)N)C(=O)N[C@@H](Cc1ccccc1)C(=O)O (stereo in doubt; 3a-A) | 115% | 844 mean counts | half-life [4]: 5.8 min; half-life [5]: 2.4 min; half-life [3]: 2.7 min |
| CC(C)[C@H](CC(=O)[C@H](CC(=O)O)NC(=O)[C@H](CCCCN)N(C)C(=O)[C@@H](N)CCCN=C(N)N)C(=O)N[C@@H](Cc1ccccc1)C(=O)O | 13% | 2820 mean counts | T1/2 [6]: Not degraded; T1/2 [7]: Not degraded |
| CC(C)[C@H](CC(=O)[C@H](CC(=O)O)NC(=O)[C@@H]1CCCN1C(=O)[C@H](N)CCCN=C(N)N)C(=O)N[C@@H](Cc1ccccc1)C(N)=O | 20% | 2692 mean counts | – |
| CCCC[C@H](CC(=O)[C@@H](N)CCCN=C(N)N)C(=O)N[C@@H](CC(=O)O)C(=O)N[C@H](C(=O)N[C@@H](Cc1ccccc1)C(N)=O)C(C)C (stereo in doubt; 2b-B) | 0% | 3648 mean counts | – |
| CC(C)[C@H](CC(=O)[C@H](CC(=O)O)NC(=O)[C@@H]1CCCN1C(=O)[C@H](N)CCCN=C(N)N)C(=O)N[C@@H](Cc1ccccc1)C(=O)O | 72% | 1686 mean counts | – |
| C[C@H](CC(=O)[C@H](CC(=O)O)NC(=O)[C@H](CCCCN)NC(=O)[C@@H](N)CCCN=C(N)N)C(=O)N[C@@H](Cc1ccccc1)C(=O)O (stereo in doubt; 3e-B) | 24% | 2606 mean counts | – |
| C[C@H](CC(=O)[C@H](CC(=O)O)NC(=O)[C@H](CCCCN)NC(=O)[C@@H](N)CCCN=C(N)N)C(=O)N[C@@H](Cc1ccccc1)C(=O)O (stereo in doubt; 3e-A) | 47% | 2172 mean counts | – |
| CCCC[C@H](CC(=O)[C@@H](N)CCCN=C(N)N)C(=O)N[C@@H](CC(=O)O)C(=O)N[C@H](C(=O)N[C@@H](Cc1ccccc1)C(=O)O)C(C)C (stereo in doubt; 2a-D) | 39% | 2333 mean counts | – |
| CCCC[C@H](NC(=O)[C@@H](N)CCCN=C(N)N)C(=O)N[C@@H](CC(=O)O)C(=O)C[C@H](C(=O)N[C@@H](Cc1ccccc1)C(=O)O)C(C)C (stereo in doubt; 3b-A) | 96% | 1232 mean counts | – |
| CCCC[C@H](CC(=O)[C@@H](N)CCCN=C(N)N)C(=O)N[C@@H](CC(=O)O)C(=O)N[C@H](C(=O)N[C@@H](Cc1ccccc1)C(=O)O)C(C)C (stereo in doubt; 2a-C) | 20% | 2687 mean counts | – |
| CCCC[C@H](CC(=O)[C@@H](N)CCCN=C(N)N)C(=O)N[C@@H](CC(=O)O)C(=O)N[C@@H](C(=O)N[C@@H](Cc1ccccc1)C(=O)O)C(C)C | 71% | 1713 mean counts | – |
| CCCC[C@H](CC(=O)[C@@H](N)CCCN=C(N)N)C(=O)N[C@@H](CC(=O)O)C(=O)N[C@H](C(=O)N[C@@H](Cc1ccccc1)C(=O)O)C(C)C (stereo in doubt; 2a-B) | 47% | 2176 mean counts | – |
| CCCC[C@H](NC(=O)[C@@H](N)CCCN=C(N)N)C(=O)N[C@@H](CC(=O)O)C(=O)C[C@H](C(=O)N[C@@H](Cc1ccccc1)C(=O)O)C(C)C (stereo in doubt; 3b-B) | 85% | 1447 mean counts | – |
